Laboratory results: ChEMBL document CHEMBL1140911, “Semisynthesis, biological activity, and molecular modeling studies of C-ring-modified camptothecins” (J Med Chem, 2009)
pIC50: −log10 of the molar value. Where a name gives a salt, the structure may show the parent alone. Activity calls are given as the source filed them. The calls are words filed in the database; no cut-off is given here.

What was measured:
NCI-H460 = test: Antiproliferative activity against human NCI-H460 cells after short term exposure for 1 hr measured after 72 hrs in drug-free medium; format: functional, cell-based
Summary of the method: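 NCI-H460 human NSCLC cells grown in RPMI 1640 with 10% FCS. IC50 is the concentration giving 50% decrease in cell growth relative to untreated control.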

[1] = target: T1, DNA topoisomerase 1 (Homo sapiens) (UniProt P11387); test: Induction of human recombinant topoisomerase 1-mediated SV40 DNA cleavage at 1 to 50 uM after 30 mins by PAGE
T1 sequence (whole entry): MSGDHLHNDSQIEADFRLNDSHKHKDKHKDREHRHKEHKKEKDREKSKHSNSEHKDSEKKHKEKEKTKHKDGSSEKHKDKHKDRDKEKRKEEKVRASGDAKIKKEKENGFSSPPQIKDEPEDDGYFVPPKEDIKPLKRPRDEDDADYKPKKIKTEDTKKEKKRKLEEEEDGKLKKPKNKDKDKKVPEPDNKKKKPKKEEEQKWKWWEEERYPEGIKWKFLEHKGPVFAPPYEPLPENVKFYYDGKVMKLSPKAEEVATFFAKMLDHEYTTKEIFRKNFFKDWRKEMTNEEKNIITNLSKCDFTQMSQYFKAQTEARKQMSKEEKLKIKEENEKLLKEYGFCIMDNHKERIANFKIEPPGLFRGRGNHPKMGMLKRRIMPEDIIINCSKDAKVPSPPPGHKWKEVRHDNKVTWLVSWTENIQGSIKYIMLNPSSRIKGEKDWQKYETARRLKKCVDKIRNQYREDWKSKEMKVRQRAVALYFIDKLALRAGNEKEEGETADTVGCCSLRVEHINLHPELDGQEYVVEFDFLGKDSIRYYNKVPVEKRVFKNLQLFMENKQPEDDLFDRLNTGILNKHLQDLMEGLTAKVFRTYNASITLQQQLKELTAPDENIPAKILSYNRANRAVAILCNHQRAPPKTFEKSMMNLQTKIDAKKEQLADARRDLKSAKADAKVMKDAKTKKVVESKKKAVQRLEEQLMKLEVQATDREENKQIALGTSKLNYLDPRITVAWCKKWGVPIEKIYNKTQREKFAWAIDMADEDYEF
Summary of the method: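 Substrate was a gel-purified 751-bp BamHI-EcoRI SV40 DNA fragment, uniquely 3′-end labeled (20 000 cpm/sample). It was reacted with full-length human recombinant topo I and drug at 1, 10 and 50 µM in 10 mM Tris-HCl pH 7.6, 150 mM KCl, 5 mM MgCl2, 15 µg/mL BSA, 0.1 mM DTT, 30 min at 37 °C. Stopped with 0.5% SDS/0.3 mg/mL proteinase K, 45 min, 42 °C. Run on denaturing 8% polyacrylamide gel and quantified by phosphorimaging. Band intensity was compared with SN38 reference.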

Q: CC[C@@]1(O)C(=O)OCc2c1cc1n(c2=O)Cc2cc3c(CN(C)C)c(O)ccc3nc2-1 [TOPOTECAN HYDROCHLORIDE] was tested. Which pIC50 (NCI-H460) did it give?
A: 6.21

Q: Which results are given for CC[C@@]1(O)C(=O)OCc2c1cc1c3nc4ccccc4cc3c3nnc2n13?
A: pIC50 (NCI-H460): 4.97; Activity [1]: Active

Q: What does the source list for CC[C@@]1(O)C(=O)OCc2c1cc1n(c2=O)C(C)c2cc3ccccc3nc2-1 (mixture of isomers)?
A: pIC50 (NCI-H460): 5.23; Activity [1]: Active

Q: CC[C@@]1(O)C(=O)OCc2c1cc1n(c2=O)[C@@H](N(NC(=O)OCc2ccccc2)C(=O)OCc2ccccc2)c2cc3ccccc3nc2-1 was tested. Which pIC50 (NCI-H460) did it give?
A: 4.07

Q: How did the pIC50 (NCI-H460) turn out when CC[C@@]1(O)C(=O)OCc2c1cc1n(c2=O)[C@@H](N=[N+]=[N-])c2cc3ccccc3nc2-1 was run?
A: 4.94

Q: How did the pIC50 (NCI-H460) turn out when CC[C@@]1(O)C(=O)OCc2c1cc1n(c2=O)[C@@H](N(NC(=O)OC(C)(C)C)C(=O)OC(C)(C)C)c2cc3ccccc3nc2-1 was run?
A: < 3.76

Q: How did the pIC50 (NCI-H460) turn out when CC[C@@]1(O)C(=O)OCc2c1cc1n(c2=O)C(CCCO)c2cc3ccccc3nc2-1 (mixture of isomers) was run?
A: 4.80

Q: CCc1c2c(nc3ccc(O)cc13)-c1cc3c(c(=O)n1C2)COC(=O)[C@]3(O)CC [7-ETHYL-10-HYDROXYCAMPTOTHECIN] was tested. Which pIC50 (NCI-H460) did it give?
A: 6.89

Q: What about the Activity [1] of the same compound?
A: Active

Q: CC[C@@]1(O)C(=O)OCc2c1cc1n(c2=O)[C@H](N=[N+]=[N-])c2cc3ccccc3nc2-1 was tested. Which pIC50 (NCI-H460) did it give?
A: 5.17

Q: What about the Activity [1] of the same compound?
A: Active

Q: With CC[C@@]1(O)C(=O)OCc2c1cc1n(c2=O)C(N=[N+]=[N-])(N=[N+]=[N-])c2cc3ccccc3nc2-1 (stereo not given in full) as the compound, how does the pIC50 (NCI-H460) read?
A: 5.03

Q: With CC[C@@]1(O)C(=O)OCc2c1cc1n(c2=O)[C@H](N(NC(=O)OCc2ccccc2)C(=O)OCc2ccccc2)c2cc3ccccc3nc2-1 as the compound, how does the pIC50 (NCI-H460) read?
A: 4.22

Q: What does the source list for CC[C@@]1(O)C(=O)OCc2c1cc1n(c2=O)[C@H](N(NC(=O)OC(C)(C)C)C(=O)OC(C)(C)C)c2cc3ccccc3nc2-1?
A: pIC50 (NCI-H460): 4.11; Activity [1]: Active

Q: How did the pIC50 (NCI-H460) turn out when CC[C@@]1(O)C(=O)OCC2=C1C=C1c3nc4ccccc4cc3C3NN=C2N13 (mixture of isomers) was run?
A: 4.33

Q: What about the Activity [1] of the same compound?
A: Active

Q: CC[C@@]1(O)C(=O)OCc2c1cc1n(c2=O)[C@@H](F)c2cc3ccccc3nc2-1 was tested. Which pIC50 (NCI-H460) did it give?
A: 4.25

Q: What about the Activity [1] of the same compound?
A: Active

Q: With CC[C@@]1(O)C(=O)OCc2c1cc1n(c2=O)[C@H](F)c2cc3ccccc3nc2-1 as the compound, how does the pIC50 (NCI-H460) read?
A: 4.25

Q: What about the Activity [1] of the same compound?
A: Active

Q: With CC[C@@]1(O)C(=O)OCc2c1cc1n(c2=O)C(N)c2cc3ccccc3nc2-1 (stereo not given in full) as the compound, how does the pIC50 (NCI-H460) read?
A: 4.52

Q: And the Activity [1]?
A: Active
